The values that follow come from ChEMBL document CHEMBL3414530, “Synthesis, molecular modeling, and biological evaluation of novel RAD51 inhibitors” (Eur J Med Chem, 2015).

SMILES strings stand for the structures. Activity calls are given as the source filed them. The rule behind the calls is not given here.

The test system of one data set is MDA-MB-468. The data set is described as follows: Cytotoxicity against human MDA-MB-468 cells assessed as growth inhibition after 4 days by XTT assay. It is filed as functional, cell-based. To be noted: MDA-MB-468, 96 h. The gist of the method:
(§1)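 Cells kept in low-glucose DMEM with 10% FBS and 1% penicillin-streptomycin, seeded in 96-well plates the day before treatment. Compound exposure lasted four days, and the XTT cell proliferation kit was read on day 6 after drug addition. Dose-response cytotoxicity was measured in triplicate sets.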
In general terms: Tetrazolium assays rely on reduction of a dye to a coloured formazan, in cell work by metabolically active cells.

Data set [1] has as its target T1, DNA repair protein RAD51 homolog 1 (Homo sapiens) (UniProt Q06609).
T1 sequence (whole entry): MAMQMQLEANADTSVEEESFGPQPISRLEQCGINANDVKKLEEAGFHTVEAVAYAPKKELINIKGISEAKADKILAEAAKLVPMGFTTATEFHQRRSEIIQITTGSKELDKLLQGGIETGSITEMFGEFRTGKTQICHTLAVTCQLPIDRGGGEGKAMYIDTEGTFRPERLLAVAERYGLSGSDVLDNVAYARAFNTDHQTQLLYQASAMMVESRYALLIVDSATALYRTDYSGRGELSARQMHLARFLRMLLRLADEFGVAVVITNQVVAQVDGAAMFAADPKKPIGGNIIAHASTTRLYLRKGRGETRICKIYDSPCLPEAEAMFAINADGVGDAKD
The data set is described as follows: Inhibition of RAD51 (unknown origin) multimerization by gel filtration method. The gist of the method: (§2)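 Purified RAD51 (3.2 µg) preincubated with compound at 1:10 protein:compound molar ratio, 15 min at 37°C. Then 15 min in 50 mM triethanolamine-HCl pH 7.5, 0.5 mM Mg(OAc)2, 1 mM DTT, 2 mM ATP, 100 µg/ml BSA. Run on Superdex 200 PC 3.2/30 gel filtration in the same buffer. 50 µl fractions dot-blotted onto PVDF and probed with anti-RAD51 mAb 14B4.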

Data set [2] deals with T1, DNA repair protein RAD51 homolog 1 (Homo sapiens). The data set can be described thus: Inhibition of RAD51 in human HeLa cells expressing DR-GFP assessed as reduction of homologous recombination frequency at 10 to 20 uM after 24 hrs by I-SceI inducible gene conversion assay. It is filed as cell-based. The gist of the method:
(§3)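 HeLa cells stably carrying DR-GFP (puromycin 2 µg/mL selection) were transiently transfected with I-SceI vector pCBASce for 24 h to induce DSBs. They were then treated with DMSO or compound at 10 or 20 µM for another 24 h. GFP-positive percentage was measured by flow cytometry as means±SD from three independent experiments.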

A further data set concerns K562. The data set can be described thus: Cytotoxicity against human K562 cells assessed as growth inhibition after 4 days by XTT assay. Type of data set: functional, cell-based. To be noted: K562, 96 h.
For the next data set, the system named is MCF7. The data set can be described thus: Cytotoxicity against human MCF7 cells assessed as growth inhibition after 4 days by XTT assay. Type of data set: functional, cell-based. As to conditions: MCF7, 96 h. The gist of the method: as §1
Another data set has as its system MDA-MB-231. The data set can be described thus: Cytotoxicity against human MDA-MB-231 cells assessed as growth inhibition after 4 days by XTT assay. It is filed as functional, cell-based. As to conditions: MDA-MB-231, 96 h. The essentials: as §1
For the next data set, the system named is MDA-MB-361. The data set can be described thus: Cytotoxicity against human MDA-MB-361 cells assessed as growth inhibition after 4 days by XTT assay. To be noted: MDA-MB-361, 96 h. Type of data set: functional, cell-based. The gist of the method: as §1
In the next data set the test system is MDA-MB-435. The data set can be described thus: Cytotoxicity against human MDA-MB-435 cells assessed as growth inhibition after 4 days by XTT assay. Type of data set: functional, cell-based. As to conditions: MDA-MB-435, 96 h. The essentials: as §1
Data set [3] can be described thus: Cytotoxicity against human Hs578T cells assessed as growth inhibition after 4 days by XTT assay. Type of data set: functional, cell-based. As to conditions: Hs-578T, 96 h. The essentials: as §1
For a further data set, the system named is T47D. The data set can be described thus: Cytotoxicity against human T47D cells assessed as growth inhibition after 4 days by XTT assay. To be noted: 96 h. Type of data set: functional, cell-based.
A further data set relates to U2OS. The data set can be described thus: Cytotoxicity against human U2OS cells assessed as growth inhibition after 4 days by XTT assay. It is filed as functional, cell-based. As to conditions: 96 h. The gist of the method:
as §1

The next data set deals with T98G. The data set can be described thus: Cytotoxicity against human T98G cells assessed as growth inhibition after 4 days by XTT assay. Type of data set: functional, cell-based. To be noted: 96 h. The essentials: as §1
The test system of a further data set is HeLa. The data set is described as follows: Cytotoxicity against human HeLa cells assessed as growth inhibition after 4 days by XTT assay. It is filed as functional, cell-based. To be noted: 96 h.
Data set [4] is described as follows: Cytotoxicity against human MCF10A cells assessed as growth inhibition after 4 days by XTT assay. As to conditions: MCF-10A, 96 h. Type of data set: cell-based.
Data set [5] is described as follows: Selectivity ratio of IC50 for human MCF10A cells to IC50 for human T47D cells. It is filed as ADME, cell-based, MCF-10A. As to conditions: MCF10A cells versus T47D cells.
Data set [6] can be described thus: Selectivity ratio of IC50 for human MCF10A cells to IC50 for human T98G cells. Type of data set: ADME, cell-based, MCF-10A. As to conditions: MCF10A cells versus T98G cells.
For data set [7], the target named is T1, DNA repair protein RAD51 homolog 1 (Homo sapiens). The data set can be described thus: Inhibition of RAD51 (unknown origin) multimerization at 1:10 M ratio of protein to compound after 15 mins by gel filtration method. The essentials: as §2
Background: Size exclusion chromatography separates by hydrodynamic size, large species first.

Data set [8] has the same target. The data set is described as follows: Inhibition of RAD51 in human HeLa cells expressing DR-GFP assessed as reduction of homologous recombination frequency after 24 hrs by I-SceI inducible gene conversion assay. It is filed as cell-based. The gist of the method: as §3

One may read the IC50 as the concentration needed to halve the response being measured. In the case of `O=S(=O)(Cc1ccccc1)N1CCc2ccccc2[C@H]1c1c[nH]c2ccccc12`, in the data set on MDA-MB-468, the IC50 is 13.2 µM.
Turning to `O=S(=O)(Cc1ccc(F)cc1)N1CCc2ccccc2[C@@H]1c1c[nH]c2ccccc12`, the IC50 in the data set with MDA-MB-468 is 11.2 µM.
Consider `O=S(=O)(Cc1ccccc1)N1CC=Cc2ccccc2[C@H]1c1c[nH]c2ccccc12`, for which, in the data set on MDA-MB-468, the IC50 is more than 50 µM.
Regarding `O=S(=O)(Cc1cccc(C(F)(F)F)c1)N1CCc2ccccc2[C@@H]1c1c[nH]c2ccccc12`, the IC50 in the data set on MDA-MB-468 was 11.1 µM.
Consider `COc1nccc2c(C3c4ccccc4C=CN3S(=O)(=O)Cc3ccccc3)c[nH]c12` (racemic), for which the IC50 in the data set with MDA-MB-468 turned out to be 6.3 µM.
In the case of `O=S(=O)(Cc1ccc(C(F)(F)F)cc1)N1CCc2ccccc2[C@H]1c1c[nH]c2ccccc12`, the IC50 with MDA-MB-468 was 20.7 µM.
As to `O=S(=O)(Cc1ccccc1)N1C=Cc2ccccc2C1c1c[nH]c2ncccc12` (racemic), the IC50 in the data set with MDA-MB-468 was found to be 6.2 µM.
`COc1cc2c(C3c4ccccc4C=CN3S(=O)(=O)Cc3ccccc3)c[nH]c2cn1` (racemic): the IC50 in the data set with MDA-MB-468 was found to be 12.7 µM.
`O=S(=O)(Cc1ccccc1C(F)(F)F)N1CCc2ccccc2[C@H]1c1c[nH]c2ccccc12`: the IC50 in the data set with MDA-MB-468 was found to be 16.7 µM.
With `O=S(=O)(Cc1ccccc1)N1CCc2ccccc2[C@@H]1c1c[nH]c2ccccc12`, the IC50 with MDA-MB-468 was found to be 11.7 µM.
In the case of `O=S(=O)(Cc1ccccc1F)N1CCc2ccccc2[C@H]1c1c[nH]c2ccccc12`, the 50% inhibitory concentration (IC50) in the data set with MDA-MB-468 was 19.2 µM.
On to `O=S(=O)(Cc1ccc(C(F)(F)F)cc1)N1CCc2ccccc2[C@@H]1c1c[nH]c2ccccc12`, for which the IC50 in the data set on MDA-MB-468 was determined as 13.6 µM.
With `O=S(=O)(Cc1ccccc1)N1C=Cc2ccccc2C1c1c[nH]c2ccccc12` (racemic), the IC50 with MDA-MB-468 was determined as 14.8 µM. Besides, the inhibition result in [1] and in data set [2] was “Active” in each case.
Regarding `Nc1ncc([C@@H]2c3ccccc3CCN2S(=O)(=O)Cc2ccccc2)s1`, in the data set on MDA-MB-468, the IC50 was more than 25 µM.
Take `O=S(=O)(Cc1ccccc1)N1Cc2ccccc2[C@@H]1c1c[nH]c2ccccc12`: the IC50 in the data set on K562 was 3.6 µM; in the data set on MCF7, 3.1 µM; in the data set with MDA-MB-231, 3.5 µM; with MDA-MB-361, 4.5 µM; in the data set with MDA-MB-435, 4 µM; in [3] it was 4.9 µM. For the same compound, the IC50 in the data set on T47D was 6.3 µM; in the data set with U2OS it was 4.7 µM; in the data set on T98G it was 9.5 µM; in the data set on HeLa, 3.6 µM; in data set [4] it was more than 30 µM. Besides, the selectivity ratio is more than 4.8 in data set [5] and more than 3.2 in data set [6]. In addition, the inhibition entry in [7] is “Active”. Besides, the inhibition result in data set [8] was “Dose-dependent effect”.
For `O=S(=O)(Cc1ccccc1)N1CC=Cc2ccccc2[C@@H]1c1c[nH]c2ccccc12`, the IC50 with MDA-MB-468 was 14.7 µM.
Take `O=S(=O)(Cc1ccccc1)N1CCc2ccccc2[C@@H]1c1n[nH]c2ccccc12`: the IC50 with MDA-MB-468 is 9.5 µM.
As for `O=S(=O)(Cc1ccccc1F)N1CCc2ccccc2[C@@H]1c1c[nH]c2ccccc12`, the IC50 in the data set with MDA-MB-468 was 12.7 µM.
On the same count and under the same terms, the figure for `O=S(=O)(Cc1ccccc1C(F)(F)F)N1CCc2ccccc2[C@@H]1c1c[nH]c2ccccc12` is 14.8 µM; for `O=S(=O)(Cc1cccc(F)c1)N1CCc2ccccc2[C@H]1c1c[nH]c2ccccc12` it is 17.2 µM; for `O=S(=O)(Cc1cccc(F)c1)N1CCc2ccccc2[C@@H]1c1c[nH]c2ccccc12` it is 14.2 µM.
As to `O=S(=O)(Cc1ccccc1)N1CCc2ccccc2[C@H]1c1n[nH]c2ccccc12`, the IC50 with MDA-MB-468 is 14.3 µM.
Take `O=S(=O)(Cc1cccc(C(F)(F)F)c1)N1CCc2ccccc2[C@H]1c1c[nH]c2ccccc12`: the IC50 in the data set with MDA-MB-468 came out at 22.2 µM.
Regarding `O=S(=O)(Cc1ccccc1)N1Cc2ccccc2[C@H]1c1c[nH]c2ccccc12`, the 50% inhibitory concentration (IC50) in the data set with MDA-MB-468 is more than 12 µM.
In the case of `O=S(=O)(Cc1ccc(F)cc1)N1CCc2ccccc2[C@H]1c1c[nH]c2ccccc12`, in the data set with MDA-MB-468, the IC50 was 25.7 µM.
